The text below walks through data of ChEMBL document CHEMBL1124970, “New leupeptin analogues: synthesis and inhibition data” (J Med Chem, 1990).

Each structure is given as a SMILES string. pIC50: −log10 of the molar value. Where a SMILES comes first, the peptide text is derived from it. [ ]: non-standard residue; d: D form. The star is where a group is joined. Orn = NCCC[C@H](N)C(=O)O; Cbz = O=C(OCc1ccccc1)*

One assay addresses Kallikrein-1 (Homo sapiens, UniProt P06870). Kind of assay: Inhibition of Kallikrein proteolytic enzyme. Put shortly:
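Human urinary kallikrein (0.3 units/mL stock) at 37 °C in 0.46 M Tris pH 8.0 containing 0.0115 M NaCl, inhibitor in 1% DMSO/water. Benzoylarginine ethyl ester (0.5 mM stock) substrate, 2 min incubation, absorbance change at 253 nm over 10 min. Quadruplicate measurements at ≥5 inhibitor concentrations; IC50 read from % inhibition vs log inhibitor concentration.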

Assay [1] concerns the target T1, Plasminogen (Rattus norvegicus, UniProt Q01177). Kind of assay: Evaluated for the inhibition of plasmin.(no inhibition at 400 uM). Put shortly: (§1)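 Plasmin (0.25 casein units/mL stock, in 50% glycerol/2 mM HCl with 5 g/L carbowax) in 0.5 M Tris pH 8.0 with 0.12 M NaCl, inhibitor added in 1% DMSO/water, 37 °C. D-Val-Leu-Lys p-nitroanilide (3.35 mM stock) added, 1 min incubation, then A405 change followed over 10 min. Four runs at ≥5 inhibitor concentrations; % inhibition vs log[I] gives IC50.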

The target in assay [2] is T2, Serine protease 1 (Homo sapiens, UniProt P07477). Kind of assay: Evaluated for the inhibition of trypsin.(no inhibition at 400 uM). Put shortly: (§2)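 Trypsin (0.01 g/L stock in 0.001 N HCl) in 0.046 M Tris with 0.0115 M CaCl2, pH 8.1, inhibitor in 1% DMSO/water, 37 °C. Tosyl-L-arginine methyl ester (0.01 M stock) added, 2 min incubation, A247 change read over 10 min. Each inhibitor level run four times, five or more levels; IC50 from % inhibition plotted against log concentration.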

Assay [3] addresses T1, Plasminogen. Kind of assay: Inhibition of plasmin. Put shortly:
as §1

Assay [4] deals with T2, Serine protease 1. Kind of assay: Evaluated for the inhibition of trypsin. Put shortly:
as §2

The target in assay [5] is T1, Plasminogen. In words: Evaluated for the inhibition of plasmin.( no inhibition at 400 uM). Put shortly: as §1

T1 sequence (Q01177 97-581 limits assumed): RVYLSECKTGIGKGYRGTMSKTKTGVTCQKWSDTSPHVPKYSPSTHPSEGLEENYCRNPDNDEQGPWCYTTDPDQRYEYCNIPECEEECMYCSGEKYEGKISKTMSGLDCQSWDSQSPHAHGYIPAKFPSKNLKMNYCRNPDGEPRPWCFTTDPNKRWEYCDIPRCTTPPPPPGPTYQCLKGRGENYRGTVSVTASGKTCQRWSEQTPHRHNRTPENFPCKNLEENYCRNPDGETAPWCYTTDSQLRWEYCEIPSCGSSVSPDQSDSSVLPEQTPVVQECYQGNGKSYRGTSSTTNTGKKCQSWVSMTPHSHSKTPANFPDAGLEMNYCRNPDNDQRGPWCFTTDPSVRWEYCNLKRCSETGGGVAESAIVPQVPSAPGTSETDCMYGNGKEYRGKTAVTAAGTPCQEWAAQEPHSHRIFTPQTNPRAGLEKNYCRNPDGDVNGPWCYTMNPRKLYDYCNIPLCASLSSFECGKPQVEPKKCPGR
T1 sequence (Q01177 582-812 limits assumed): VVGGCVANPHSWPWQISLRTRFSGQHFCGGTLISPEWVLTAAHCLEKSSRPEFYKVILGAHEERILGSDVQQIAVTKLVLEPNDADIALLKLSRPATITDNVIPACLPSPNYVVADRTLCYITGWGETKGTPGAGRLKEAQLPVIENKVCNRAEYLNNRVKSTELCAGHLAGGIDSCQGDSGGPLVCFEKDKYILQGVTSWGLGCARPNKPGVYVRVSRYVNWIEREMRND
Sequence of Kallikrein-1 (P06870 whole entry): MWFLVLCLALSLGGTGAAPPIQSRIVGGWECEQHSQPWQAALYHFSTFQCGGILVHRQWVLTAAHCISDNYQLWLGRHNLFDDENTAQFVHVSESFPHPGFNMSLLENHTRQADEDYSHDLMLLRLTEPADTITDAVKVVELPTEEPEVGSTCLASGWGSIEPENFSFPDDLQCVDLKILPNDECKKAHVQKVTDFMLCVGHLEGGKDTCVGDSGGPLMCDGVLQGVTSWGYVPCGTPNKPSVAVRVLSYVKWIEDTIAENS
T2 sequence (P07477 whole entry): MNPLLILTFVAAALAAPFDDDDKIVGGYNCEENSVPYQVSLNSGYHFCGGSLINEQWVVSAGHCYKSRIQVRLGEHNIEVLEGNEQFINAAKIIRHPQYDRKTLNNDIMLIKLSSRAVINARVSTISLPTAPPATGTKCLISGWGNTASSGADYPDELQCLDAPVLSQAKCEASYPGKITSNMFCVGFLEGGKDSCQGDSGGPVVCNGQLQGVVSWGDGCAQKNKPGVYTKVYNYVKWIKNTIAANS

For `CC(C)C[C@H](NC(=O)OCc1ccccc1)C(=O)N[C@@H](CC(C)C)C(=O)N[C@H](C=O)CCCN` (Cbz-Leu-Leu-[Orn]-aldehyde), the pIC50 against Kallikrein-1 was 4.53; against Plasminogen [1], under 3.40; at Serine protease 1 [2], under 3.40.
Turning to `CC(C)C[C@H](NC(=O)[C@H](Cc1ccccc1)NC(=O)OCc1ccccc1)C(=O)N[C@H](C=O)CCCN=C(N)N` (Cbz-Phe-Leu-Arg-aldehyde), the negative-log IC50 (pIC50) was 4.59 at Kallikrein-1, 4.99 against Plasminogen [3] and 4.34 against Serine protease 1 [4].
As to `CC(C)C[C@H](NC(=O)OCc1ccccc1)C(=O)N[C@@H](Cc1ccccc1)C(=O)N[C@H](C=O)CCCN` (Cbz-Leu-Phe-[Orn]-aldehyde), the figures for the pIC50 at Kallikrein-1, at Plasminogen [5] and on Serine protease 1 [2] were 4.08, under 3.40 and under 3.40, respectively.
On to `CC(C)C[C@H](NC(=O)[C@H](Cc1ccccc1)NC(=O)OCc1ccccc1)C(=O)N[C@H](C=O)CCCN` (Cbz-Phe-Leu-[Orn]-aldehyde), for which the pIC50 against Kallikrein-1 was 3.95; against Plasminogen [3], 3.62; against Serine protease 1 [2], under 3.40.
Consider `CC(C)C[C@H](NC(=O)OCc1ccccc1)C(=O)N[C@@H](Cc1ccccc1)C(=O)N[C@H](C=O)CCCCN` (Cbz-Leu-Phe-Lys-aldehyde), for which the pIC50 was 4.69 at Kallikrein-1, 4.33 on Plasminogen [3] and under 3.40 against Serine protease 1 [2].
Turning to `CC(C)C[C@H](NC(=O)OCc1ccccc1)C(=O)N[C@@H](CC(C)C)C(=O)N[C@H](C=O)CCCN=C(N)N`, the pIC50 was 4.44 against Kallikrein-1, 3.89 at Plasminogen [3] and 3.79 against Serine protease 1 [4].
With `CC(C)C[C@H](NC(=O)OCc1ccccc1)C(=O)N[C@@H](Cc1ccccc1)C(=O)N[C@H](C=O)CCCN=C(N)N` (Cbz-Leu-Phe-Arg-aldehyde), the pIC50 at Kallikrein-1 was 4.48; on Plasminogen [3], 4.10; at Serine protease 1 [4] it was 3.97.
For `CC(C)C[C@H](NC(=O)OCc1ccccc1)C(=O)N[C@H](C(=O)N[C@H](C=O)CCCN=C(N)N)C(C)C` (Cbz-Leu-Val-Arg-aldehyde) the same measures were 4.95, 4.99 and 4.09.
As for `CC(C)C[C@H](NC(=O)OCc1ccccc1)C(=O)N[C@H](C(=O)N[C@H](C=O)CCCN)C(C)C` (Cbz-Leu-Val-[Orn]-aldehyde), the pIC50 on Kallikrein-1 is 4.27; at Plasminogen [3], 3.36; at Serine protease 1 [2], under 3.40.
For `CC(C)C[C@H](NC(=O)[C@H](Cc1ccccc1)NC(=O)OCc1ccccc1)C(=O)N[C@H](C=O)CCCCN` (Cbz-Phe-Leu-Lys-aldehyde) the same measures were 4.59, 5.05 and under 3.40.
Taken in the same sequence, the figures for `CC(C)C[C@H](NC(=O)OCc1ccccc1)C(=O)N[C@H](C(=O)N[C@H](C=O)CCCCN)C(C)C` (Cbz-Leu-Val-Lys-aldehyde) were 4.83, 4.73 and under 3.40.
On to `CC(C)C[C@H](NC(=O)OCc1ccccc1)C(=O)N[C@@H](CC(C)C)C(=O)N[C@H](C=O)CCCCN` (Cbz-Leu-Leu-Lys-aldehyde), for which the values for the pIC50 at Kallikrein-1, against Plasminogen [3] and at Serine protease 1 [4] were 4.72, 3.74 and 3.71, respectively.
